One may read the inhibition as the change of the read-out against control, counted positive when it falls.

Drawing on ChEMBL document CHEMBL4251655 (Eur J Med Chem, 2018), this text covers inhibition for six molecules.

Test [1] addresses T1, Aurora kinase A (Homo sapiens) (UniProt O14965).
T1 sequence (whole entry): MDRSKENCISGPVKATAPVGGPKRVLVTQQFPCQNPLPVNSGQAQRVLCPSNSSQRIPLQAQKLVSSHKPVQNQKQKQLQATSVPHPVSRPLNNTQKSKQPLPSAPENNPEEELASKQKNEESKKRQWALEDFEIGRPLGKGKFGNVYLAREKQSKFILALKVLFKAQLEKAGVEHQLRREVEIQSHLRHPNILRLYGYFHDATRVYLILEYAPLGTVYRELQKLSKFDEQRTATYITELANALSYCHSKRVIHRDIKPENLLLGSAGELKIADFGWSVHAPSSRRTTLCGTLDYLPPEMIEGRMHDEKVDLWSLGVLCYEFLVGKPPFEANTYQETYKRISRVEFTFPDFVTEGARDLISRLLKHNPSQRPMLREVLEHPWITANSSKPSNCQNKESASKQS
Put plainly: Inhibition of recombinant full length human His-tagged AURKA expressed in baculovirus expression system at 1 uM relative to control. In a few lines: (§1)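 Forty-kinase selectivity panel; each compound tested at a single 1 µM concentration in the presence of 1 mM ATP; result given as percent inhibition.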

For test [2], the target named is Vascular endothelial growth factor receptor 2 (Homo sapiens) (UniProt P35968). Put plainly: Inhibition of recombinant human His-tagged KDR cytoplasmic domain expressed in baculovirus expression system at 1 uM relative to control. In short, it runs like this: as §1
In test [3] the target is Serine/threonine-protein kinase 26 (Homo sapiens) (UniProt Q9P289). The experiment in a line: Inhibition of recombinant human full length GST-tagged MST4 expressed in baculovirus expression system at 1 uM relative to control. In a few lines: as §1
Test [4] has as its target Tyrosine-protein kinase Lck (Homo sapiens) (UniProt P06239). The experiment in a line: Inhibition of recombinant human full length His-tagged LCK expressed in baculovirus expression system at 1 uM relative to control. In a few lines:
as §1

For test [5], the target named is Mitogen-activated protein kinase kinase kinase kinase 4 (Homo sapiens) (UniProt O95819). Put plainly: Inhibition of recombinant human GST-tagged MAP4K4 (1 to 328 residues) expressed in baculovirus expression system at 1 uM relative to control. In short, it runs like this: as §1
Test [6] addresses T2, Interleukin-1 receptor-associated kinase 4 (Homo sapiens) (UniProt Q9NWZ3).
T2 sequence (whole entry): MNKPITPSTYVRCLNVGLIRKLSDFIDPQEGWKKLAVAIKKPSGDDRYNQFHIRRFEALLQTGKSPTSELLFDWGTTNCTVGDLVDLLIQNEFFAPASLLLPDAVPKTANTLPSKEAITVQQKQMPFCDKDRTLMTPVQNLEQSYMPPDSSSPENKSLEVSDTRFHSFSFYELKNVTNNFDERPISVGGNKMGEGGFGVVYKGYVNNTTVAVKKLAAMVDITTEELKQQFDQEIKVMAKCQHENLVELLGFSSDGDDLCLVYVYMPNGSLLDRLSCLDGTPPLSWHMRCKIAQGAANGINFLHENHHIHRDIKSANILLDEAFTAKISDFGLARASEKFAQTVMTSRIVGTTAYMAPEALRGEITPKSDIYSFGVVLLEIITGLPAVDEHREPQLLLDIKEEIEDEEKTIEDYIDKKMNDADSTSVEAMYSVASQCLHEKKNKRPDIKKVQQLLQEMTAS
Put plainly: Inhibition of recombinant full length human His-tagged IRAK4 expressed in baculovirus expression system at 1 uM relative to control. In short, it runs like this: as §1

Test [7] concerns the target T3, Serine/threonine-protein kinase Chk1 (Homo sapiens) (UniProt O14757).
T3 sequence (whole entry): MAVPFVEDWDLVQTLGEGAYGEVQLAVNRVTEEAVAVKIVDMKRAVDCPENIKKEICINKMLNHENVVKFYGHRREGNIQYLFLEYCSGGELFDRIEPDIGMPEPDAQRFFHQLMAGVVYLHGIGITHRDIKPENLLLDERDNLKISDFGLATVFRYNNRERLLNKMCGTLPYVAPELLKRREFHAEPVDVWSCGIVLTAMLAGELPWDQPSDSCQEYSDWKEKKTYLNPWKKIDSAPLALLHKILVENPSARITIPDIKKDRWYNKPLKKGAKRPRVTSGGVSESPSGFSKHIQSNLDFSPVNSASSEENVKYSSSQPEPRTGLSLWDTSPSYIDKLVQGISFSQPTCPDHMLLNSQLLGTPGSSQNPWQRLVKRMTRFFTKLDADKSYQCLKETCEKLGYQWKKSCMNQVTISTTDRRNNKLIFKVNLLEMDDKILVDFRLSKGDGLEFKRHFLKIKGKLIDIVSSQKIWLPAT
The experiment in a line: Inhibition of recombinant full length human His-tagged CHEK1 expressed in baculovirus expression system at 1 uM relative to control. In short, it runs like this: as §1

Test [8] deals with Insulin receptor (Homo sapiens) (UniProt P06213). The experiment in a line: Inhibition of recombinant human GST-tagged INSR cytoplasmic domain expressed in baculovirus expression system at 1 uM relative to control. In a few lines:
as §1

The target in test [9] is Epidermal growth factor receptor (Homo sapiens) (UniProt P00533). The experiment in a line: Inhibition of recombinant human GST-tagged EGFR cytoplasmic domain expressed in baculovirus expression system at 1 uM relative to control. In a few lines:
as §1

In test [10] the target is Rho-associated protein kinase 1 (Homo sapiens) (UniProt Q13464). Put plainly: Inhibition of recombinant human GST-tagged ROCK1 (1 to 535 residues) expressed in baculovirus expression system at 1 uM relative to control. In short, it runs like this:
as §1

Test [11] has as its target Serine/threonine-protein kinase Chk2 (Homo sapiens) (UniProt O96017). Put plainly: Inhibition of recombinant full length human His-tagged CHEK2 expressed in baculovirus expression system at 1 uM relative to control. In a few lines:
as §1

Sequence of Tyrosine-protein kinase Lck (Homo sapiens) (P06239 2-509 limits assumed): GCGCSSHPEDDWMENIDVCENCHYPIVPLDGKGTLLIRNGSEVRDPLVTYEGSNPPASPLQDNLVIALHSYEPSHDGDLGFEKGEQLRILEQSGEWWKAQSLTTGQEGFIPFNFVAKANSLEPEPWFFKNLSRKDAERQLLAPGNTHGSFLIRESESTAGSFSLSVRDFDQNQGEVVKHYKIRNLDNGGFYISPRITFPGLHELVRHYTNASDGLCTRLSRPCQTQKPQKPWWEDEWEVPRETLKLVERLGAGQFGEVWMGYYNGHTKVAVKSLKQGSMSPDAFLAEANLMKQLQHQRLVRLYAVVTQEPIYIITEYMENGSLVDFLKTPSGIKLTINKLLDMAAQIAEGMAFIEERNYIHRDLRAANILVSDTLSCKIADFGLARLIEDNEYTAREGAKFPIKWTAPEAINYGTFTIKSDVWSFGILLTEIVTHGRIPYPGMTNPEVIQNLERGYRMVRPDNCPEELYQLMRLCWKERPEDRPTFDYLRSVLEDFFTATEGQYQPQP
Sequence of Serine/threonine-protein kinase Chk2 (Homo sapiens) (O96017 whole entry): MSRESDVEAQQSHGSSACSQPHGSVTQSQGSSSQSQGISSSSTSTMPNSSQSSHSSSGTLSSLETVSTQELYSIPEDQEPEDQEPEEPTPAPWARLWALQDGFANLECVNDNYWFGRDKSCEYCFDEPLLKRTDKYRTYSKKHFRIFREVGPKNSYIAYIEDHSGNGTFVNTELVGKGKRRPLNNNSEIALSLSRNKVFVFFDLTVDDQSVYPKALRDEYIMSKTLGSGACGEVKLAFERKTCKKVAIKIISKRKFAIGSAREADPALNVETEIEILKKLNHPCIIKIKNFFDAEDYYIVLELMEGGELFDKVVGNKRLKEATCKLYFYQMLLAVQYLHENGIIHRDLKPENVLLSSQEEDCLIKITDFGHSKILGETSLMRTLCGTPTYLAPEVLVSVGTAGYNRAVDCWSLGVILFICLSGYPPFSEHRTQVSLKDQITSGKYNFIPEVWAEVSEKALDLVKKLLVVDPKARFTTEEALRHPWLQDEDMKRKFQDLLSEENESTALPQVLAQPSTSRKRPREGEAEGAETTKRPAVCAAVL
Sequence of Mitogen-activated protein kinase kinase kinase kinase 4 (Homo sapiens) (O95819 2-1239 limits assumed): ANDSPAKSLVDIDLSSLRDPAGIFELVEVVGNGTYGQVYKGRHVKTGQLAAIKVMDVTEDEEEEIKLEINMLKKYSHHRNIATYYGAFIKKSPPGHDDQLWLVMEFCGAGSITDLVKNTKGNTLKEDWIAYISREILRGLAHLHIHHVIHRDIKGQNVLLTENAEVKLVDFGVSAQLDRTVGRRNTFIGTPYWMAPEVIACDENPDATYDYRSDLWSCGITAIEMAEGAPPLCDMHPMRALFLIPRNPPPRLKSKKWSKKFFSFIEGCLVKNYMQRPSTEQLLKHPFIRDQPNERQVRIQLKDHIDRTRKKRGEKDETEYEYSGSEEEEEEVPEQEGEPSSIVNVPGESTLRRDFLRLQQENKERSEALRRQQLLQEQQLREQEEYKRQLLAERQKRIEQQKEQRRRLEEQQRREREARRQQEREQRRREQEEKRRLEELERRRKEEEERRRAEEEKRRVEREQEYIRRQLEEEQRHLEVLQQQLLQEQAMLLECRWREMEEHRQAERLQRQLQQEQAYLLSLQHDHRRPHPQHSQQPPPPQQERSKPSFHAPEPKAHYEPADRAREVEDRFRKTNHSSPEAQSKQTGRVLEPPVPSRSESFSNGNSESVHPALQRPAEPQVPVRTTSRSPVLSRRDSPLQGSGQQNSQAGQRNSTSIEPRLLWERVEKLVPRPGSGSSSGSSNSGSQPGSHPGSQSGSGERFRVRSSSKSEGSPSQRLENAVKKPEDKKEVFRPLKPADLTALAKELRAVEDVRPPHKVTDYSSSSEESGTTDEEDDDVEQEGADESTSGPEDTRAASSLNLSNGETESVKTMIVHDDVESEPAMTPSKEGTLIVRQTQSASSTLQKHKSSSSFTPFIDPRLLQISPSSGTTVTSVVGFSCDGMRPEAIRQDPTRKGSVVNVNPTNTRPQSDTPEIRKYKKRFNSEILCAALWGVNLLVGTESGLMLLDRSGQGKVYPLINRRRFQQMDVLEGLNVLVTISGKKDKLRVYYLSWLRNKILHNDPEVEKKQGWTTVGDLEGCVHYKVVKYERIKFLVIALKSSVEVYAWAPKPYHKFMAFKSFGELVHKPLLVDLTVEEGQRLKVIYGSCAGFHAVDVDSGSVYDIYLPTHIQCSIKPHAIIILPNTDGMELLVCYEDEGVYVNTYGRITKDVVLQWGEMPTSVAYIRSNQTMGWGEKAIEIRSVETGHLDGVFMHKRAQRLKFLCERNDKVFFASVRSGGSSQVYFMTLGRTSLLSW
Sequence of Insulin receptor (Homo sapiens) (P06213 28-758 limits assumed): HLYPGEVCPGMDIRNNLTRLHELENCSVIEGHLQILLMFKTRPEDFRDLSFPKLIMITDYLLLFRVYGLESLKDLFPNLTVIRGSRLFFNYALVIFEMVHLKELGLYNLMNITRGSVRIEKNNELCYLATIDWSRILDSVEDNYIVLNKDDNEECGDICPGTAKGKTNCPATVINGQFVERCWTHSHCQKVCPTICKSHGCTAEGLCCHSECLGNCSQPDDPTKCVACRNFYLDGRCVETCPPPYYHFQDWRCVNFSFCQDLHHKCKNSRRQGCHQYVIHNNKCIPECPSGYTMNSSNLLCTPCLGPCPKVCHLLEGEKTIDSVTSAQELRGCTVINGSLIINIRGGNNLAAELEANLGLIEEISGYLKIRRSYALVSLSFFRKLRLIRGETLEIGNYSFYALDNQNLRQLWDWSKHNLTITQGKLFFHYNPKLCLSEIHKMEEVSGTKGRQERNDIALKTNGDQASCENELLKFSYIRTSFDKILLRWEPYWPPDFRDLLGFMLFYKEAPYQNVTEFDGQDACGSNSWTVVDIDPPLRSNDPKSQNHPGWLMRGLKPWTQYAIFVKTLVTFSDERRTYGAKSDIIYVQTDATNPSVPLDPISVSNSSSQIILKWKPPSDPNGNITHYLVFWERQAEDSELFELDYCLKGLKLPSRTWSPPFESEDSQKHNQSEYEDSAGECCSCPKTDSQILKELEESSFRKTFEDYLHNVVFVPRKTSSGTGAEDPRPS
Sequence of Insulin receptor (Homo sapiens) (P06213 763-1382 limits assumed): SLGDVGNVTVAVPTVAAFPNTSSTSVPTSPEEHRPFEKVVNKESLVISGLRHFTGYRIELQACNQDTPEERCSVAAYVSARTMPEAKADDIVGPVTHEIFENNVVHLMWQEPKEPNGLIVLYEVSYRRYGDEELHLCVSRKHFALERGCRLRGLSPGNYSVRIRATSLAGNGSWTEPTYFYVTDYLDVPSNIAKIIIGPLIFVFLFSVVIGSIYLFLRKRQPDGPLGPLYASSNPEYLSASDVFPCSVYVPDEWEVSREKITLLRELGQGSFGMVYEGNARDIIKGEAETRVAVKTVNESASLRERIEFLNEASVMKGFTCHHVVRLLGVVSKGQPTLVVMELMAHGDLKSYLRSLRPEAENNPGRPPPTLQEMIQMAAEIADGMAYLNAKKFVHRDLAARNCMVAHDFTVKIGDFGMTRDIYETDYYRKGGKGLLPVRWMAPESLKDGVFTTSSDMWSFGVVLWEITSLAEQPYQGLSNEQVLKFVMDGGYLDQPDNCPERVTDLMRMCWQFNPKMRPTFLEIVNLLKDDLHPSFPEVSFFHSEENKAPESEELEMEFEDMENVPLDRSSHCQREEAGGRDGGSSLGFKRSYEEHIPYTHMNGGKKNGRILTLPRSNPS
Sequence of Vascular endothelial growth factor receptor 2 (Homo sapiens) (P35968 whole entry, the tested form may be a part): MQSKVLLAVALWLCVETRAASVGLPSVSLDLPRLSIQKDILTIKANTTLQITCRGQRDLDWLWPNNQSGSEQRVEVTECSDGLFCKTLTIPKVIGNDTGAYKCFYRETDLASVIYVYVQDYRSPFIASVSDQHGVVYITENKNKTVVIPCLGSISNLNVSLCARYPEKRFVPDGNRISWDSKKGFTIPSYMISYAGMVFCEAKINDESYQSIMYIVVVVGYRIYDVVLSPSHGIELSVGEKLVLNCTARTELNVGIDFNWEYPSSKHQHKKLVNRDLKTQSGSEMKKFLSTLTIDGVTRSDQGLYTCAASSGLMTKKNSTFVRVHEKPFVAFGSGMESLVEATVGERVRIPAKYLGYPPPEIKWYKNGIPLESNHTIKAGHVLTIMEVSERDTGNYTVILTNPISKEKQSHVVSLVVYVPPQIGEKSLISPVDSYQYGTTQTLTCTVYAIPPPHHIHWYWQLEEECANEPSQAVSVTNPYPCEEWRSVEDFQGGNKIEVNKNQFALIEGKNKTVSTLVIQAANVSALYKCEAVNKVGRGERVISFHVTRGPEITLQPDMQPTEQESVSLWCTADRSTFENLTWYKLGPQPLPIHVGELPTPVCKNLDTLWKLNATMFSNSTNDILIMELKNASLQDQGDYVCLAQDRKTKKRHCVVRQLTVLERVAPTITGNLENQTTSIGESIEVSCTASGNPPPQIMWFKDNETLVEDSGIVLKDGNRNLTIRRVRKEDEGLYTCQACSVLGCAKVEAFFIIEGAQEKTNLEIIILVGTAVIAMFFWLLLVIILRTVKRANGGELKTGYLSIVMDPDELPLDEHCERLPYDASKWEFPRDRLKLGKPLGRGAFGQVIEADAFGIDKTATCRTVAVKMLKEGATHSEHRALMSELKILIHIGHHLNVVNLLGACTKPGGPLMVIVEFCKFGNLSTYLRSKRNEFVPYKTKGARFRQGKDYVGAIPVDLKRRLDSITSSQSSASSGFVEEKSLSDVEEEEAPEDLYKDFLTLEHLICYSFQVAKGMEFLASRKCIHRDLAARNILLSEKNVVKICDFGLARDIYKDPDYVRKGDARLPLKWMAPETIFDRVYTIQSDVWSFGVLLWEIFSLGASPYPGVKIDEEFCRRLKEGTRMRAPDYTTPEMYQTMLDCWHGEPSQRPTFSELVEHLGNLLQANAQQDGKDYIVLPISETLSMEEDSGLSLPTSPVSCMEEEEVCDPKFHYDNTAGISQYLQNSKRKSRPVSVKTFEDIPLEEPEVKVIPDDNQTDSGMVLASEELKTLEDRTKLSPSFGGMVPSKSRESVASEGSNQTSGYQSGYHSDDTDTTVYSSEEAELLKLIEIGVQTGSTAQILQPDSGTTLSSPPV

For the molecule `COc1ccc(S(C)(=O)=O)cc1C(=O)Nc1cccc(-c2nncn2C(C)C)n1`, the inhibition was 11% in test [1]; -4% in [2]; 14% in [3]; 4% in test [4]; 12% in [5]; 3% in [6]. Besides, the inhibition was 1% in test [7]; 2% in test [8]; -3% in test [9]; 1% in test [10]; 48% in [11].
In the case of `COc1cc(C)c(S(N)(=O)=O)cc1C(=O)Nc1cccc(-c2nncn2C(C)C)n1`, the inhibition in [1] came out at 5%; in test [2], 8%; in [3], 17%; in test [4], 11%; in test [5], 44%; in [6], 2%. Besides, the inhibition in [7] is 8%; in test [8], -2%; in test [9], 6%; in [10], -3%; in test [11] it was 87%.
`COc1ccc(C(N)=O)cc1C(=O)Nc1cccc(-c2nncn2C(C)C)n1`: the inhibition in test [1] is 3%; in test [2], 59%; in test [3] it was 35%; in test [4], 13%; in test [5], 18%; in test [6], -1%. The inhibition in test [7] came out at 34%; in [8] it was 6%; in [9], 2%; in [10], 11%; in test [11] it was 45%.
As to `COc1cc(C)c(C(N)=O)cc1C(=O)Nc1cccc(-c2nncn2C(C)C)n1`, the inhibition is 2% in test [1]; 57% in [2]; 59% in test [3]; 4% in test [4]; 85% in [5]; -2% in [6]. Besides, the inhibition is 17% in [7]; -2% in test [8]; -3% in [9]; 5% in [10]; 76% in test [11].
On to `COc1cc(C)c(S(C)(=O)=O)cc1C(=O)Nc1cccc(-c2nncn2C(C)C)n1`, for which the inhibition in test [1] is -1%; in test [2], 7%; in test [3], 14%; in test [4], -6%; in [5] it was 20%; in test [6], 4%. The inhibition came out at 2% in test [7]; 0% in [8]; 0% in test [9]; 11% in [10]; 76% in [11].
Take `COc1ccc(S(N)(=O)=O)cc1C(=O)Nc1cccc(-c2nncn2C(C)C)n1`: the inhibition in [1] is -4%; in test [2], -1%; in [3], 10%; in test [4], 8%; in test [5], 18%; in [6], -9%. Moreover, the inhibition in [7] was -4%; in test [8] it was -1%; in [9], -4%; in [10], 7%; in test [11], 73%.
